# Compound activity as filed in PubChem.
# Most compounds without a hit are left out; they make up all but 4% or so of the library.
# Mdm2-MdmX inh – human Mdm2/MdmX binding inhibition; O15151+Q00987; SaOS-2 split-luciferase Mdm2/MdmX complementation, luminescence; inhibition, % at 8 µM; 330,000 tested, 3% active;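 active = inhibition of at least 50% at 8 µM in the primary screen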
# ABHD5 PLIN5 PPI – blocks binding of human ABHD5 to perilipin-5; Split G. princeps luciferase complementation, luminescence, 4 h; inhibition, % at 4 µM; 360,000 tested, 0.78% active; AID 602281;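 active = inhibition above the mean inhibition across every tested compound plus 3 SD, cut at about 22% in these data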;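 note: 0% = DMSO only wells and the 100% control is not disclosed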
# UPR XBP1 act – activators of adaptive arm of unfolded protein response (XBP1); activation, % at 20 µM; 330,000 tested, 0.33% active; CHO-XBP1 luciferase reporter, IRE1-XBP1 UPR activation, luminescence; percent of tunicamycin response, DMSO as zero;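 active = versus positive control, 20 µM dose yields 30% or more activation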;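 note: 100% = tunicamycin at 10 µg/mL and 0% = DMSO only wells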
#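 Test system: CHO-XBP1 luciferase reporter cells | Buffer or medium: Serum-containing F12 medium, 10% FBS | Schedule: 6 h compound exposure at 37 °C, 5% CO2 | Detection: Steady-Glo luciferase glow luminescence, 10 min after reagent addition | Read-out basis: Activation, % of tunicamycin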
# Exocytosis inh – blocks lytic granule exocytosis | 360,000 tested, 0.66% active | inhibition, % at 10 µM | TALL-104 LAMP-1 surface exposure, flow cytometry; cells stimulated with thapsigargin and PMA;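 active = inhibition above about 55%, limit read from the data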
# CHOP UPR activ – activators of apoptotic arm of unfolded protein response (CHOP); CHO-CHOP luciferase reporter, UPR activation, luminescence; percent of tunicamycin response over DMSO baseline; activation, % at 10 µM; 330,000 tested, 0.34% active; AID 449763;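 active = at 10 µM dose, activation of 40% or more, normalized to positive control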;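 note: 100% = tunicamycin at 10 µg/mL and 0% = DMSO alone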
#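 Evaluation: % reporter activation, DMSO baseline versus tunicamycin full activation; System: CHO-CHOP luciferase reporter cell line; Input: 500 cells/well; Incubation: 6 h compound treatment, 37 °C; Measured by: Steady-Glo luciferase luminescence; Dosing: one dose, 10 µM in 0.5% DMSO; Buffer or medium: F12 medium, 10% FBS; Benchmarks: positive tunicamycin 10 µg/mL, negative DMSO alone.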
# Mdm2-MdmX conf – confirmation of human Mdm2/MdmX interaction inhibitors; 10,000 tested, 55% active; Mdm2-MdmX binding, luminescent assay; inhibition, % at 8 µM; shares compounds with Mdm2-MdmX inh; in the data active = inhibition above about 40%
# Full FLuc ctr – inhibits full-length luciferase, flagging false Mdm2/MdmX hits; shares compounds with Mdm2-MdmX inh; SaOS-2 full-length luciferase counterscreen, luminescence; inhibition, % at 8 µM; 6,200 tested, 77% active; AID 504607;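 active = mean inhibition at 8 µM reaching about 37%, which flags the compound as non-specific, limit read from the data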;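 note: p53-null SaOS-2 cells with luciferase driven by a doxycycline-inducible promoter; compound on cells about two nights before reading with doxycycline added after day one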
# ABHD5 PLIN5 conf – confirmation of human ABHD5-PLIN5 interaction inhibitors; 2,200 tested, 67% active; biochemical ABHD5-PLIN5 interaction, luminescence; shares compounds with ABHD5 PLIN5 PPI; AID 651612; inhibition, % at 4 µM; in the data active = inhibition above about 23%;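 note: 0% = DMSO vehicle wells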
# HNF4 counter – counter-screen for ABHD5-PLIN5 inhibitors: HNF4 split-luciferase | shares compounds with ABHD5 PLIN5 PPI | HNF4 dimerization, luminescence, biochemical | inhibition, % at 4 µM | 2,200 tested, 77% active | AID 651674;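 active = mean inhibition across replicate wells exceeding the computed hit threshold, cut at about 13% in these data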;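 note: light from luciferase halves that rejoin when HNF4 fusion proteins dimerize; 0% = DMSO only wells and the 100% control is not given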
# Target sequence (P41235 whole entry, looked up, the tested form may be a part): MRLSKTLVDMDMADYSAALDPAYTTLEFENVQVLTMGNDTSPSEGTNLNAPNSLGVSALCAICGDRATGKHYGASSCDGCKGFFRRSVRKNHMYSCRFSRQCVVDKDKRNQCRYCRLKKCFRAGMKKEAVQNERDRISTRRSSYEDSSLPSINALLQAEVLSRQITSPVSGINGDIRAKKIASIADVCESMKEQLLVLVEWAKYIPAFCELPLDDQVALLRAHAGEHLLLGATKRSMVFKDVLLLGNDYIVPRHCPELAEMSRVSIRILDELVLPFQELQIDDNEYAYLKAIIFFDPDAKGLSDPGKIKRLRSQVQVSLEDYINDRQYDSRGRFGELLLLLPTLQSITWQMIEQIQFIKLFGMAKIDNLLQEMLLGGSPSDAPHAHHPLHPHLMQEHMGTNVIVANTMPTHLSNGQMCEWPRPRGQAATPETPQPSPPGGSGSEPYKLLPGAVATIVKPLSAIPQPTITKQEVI
# An asterisk follows results filed as active; x = not tested or not shown; ! = not confirmed by another sample.
SMILES,Mdm2-MdmX inh,ABHD5 PLIN5 PPI,UPR XBP1 act,Exocytosis inh,CHOP UPR activ,Mdm2-MdmX conf,Full FLuc ctr,others
Cc1ccc(-c2nc3ccc(Cl)cc3n2OC(=O)N(C)C)cc1,-80,1,-1,-5,1,x,x,
COC(=O)C1=C(c2ccc(OCc3ccccc3)cc2)C[C@@H]2CC[C@H]1N2C(=O)NC1CCN(Cc2ccccc2)CC1,85*,12,2,-6,20,54*,62*,
COc1ccccc1OP(=O)(Nc1cccnc1)Oc1ccccc1OC,51*,-5,0,0,0,48*,74*,
O=C(O)CSC(=S)N1CC2CC(C1)c1cccc(=O)n1C2 (stereo not given),9,11,11,-5,1,x,x,
COc1ccc2c(c1)C13CCCC[C@@H]1C(C2)N(C)CC3 (stereo not given in full),51*,3,-2,0,1,25,x,
C[CH2][Hg][S]c1ccccc1C(=O)O,100*,28*,-12,69*,-11,100*,52*,ABHD5 PLIN5 conf=49*;HNF4 counter=83*
CN1CCN(C(=O)OC2c3nccnc3C(=O)N2c2ccc(Cl)cn2)CC1 (stereo not given),-1,x,-6,x,-1,x,x,
Cc1cc(C)cc(N2C(=O)NC(=O)/C(=C\c3cccn3-c3ccc(Cl)cc3)C2=O)c1,69*,-3,-7,44,271*,56*,79*,
N#CC(C#N)=NNc1ccc(-n2ccc(C(F)(F)F)n2)cc1,94*,58*,3,11,4,73*,31,ABHD5 PLIN5 conf=83*;HNF4 counter=71*
CC(C)(C)c1cc([N+](=O)[O-])cc(C(C)(C)C)c1O,88*,x,14,x,3,39,x,
CCCCn1c(=O)c(C(=O)Nc2cccc(C)c2)c(O)c2ccccc21,35,4,-4,0,2,x,x,
COc1ccc(N=Cc2c(O)n(C)c(=O)n(C)c2=O)cc1,3,-4,12,6,6,x,x,
O=C1NC(=O)N(c2ccc3c(c2)OCO3)C(=O)/C1=C/c1ccc(N2CCCCC2)o1,-28,4,5,-1,-1,x,x,
Oc1ccc(-[n+]2c(-c3ccccc3)cc(-c3ccccc3)cc2-c2ccccc2)cc1,98*,21,8,28,38,71*,59*,
COc1ccc(C(CNC(=O)CCc2ccsc2)N(C)C)cc1 (stereo not given),0,5,-3,-2,1,x,x,
CCCCCCn1c(N)c(C(=O)NCCN2CCOCC2)c2nc3ccccc3nc21,58*,8,4,19,-2,32,x,
COc1cc2c(cc1O)C[C@H]1NCCc3cc4c(c-2c31)OCO4,61*,-2,-2,4,-2,39,41*,
CC(=O)OC(C)(C)/C=C/C(=O)C(C)(O)C1[C@H](O)C[C@@]2(C)C3CC=C4C(CC[C@@H](O)C4(C)C)[C@]3(CO)C(=O)C[C@]12C (stereo not given in full),98*,7,-2,-28,14,98*,0,
CCN(CC)c1ccc(N=Cc2c(O)n(-c3ccccc3)c(=O)[nH]c2=O)cc1,9,-2,-2,2,2,x,x,
CC(C)[C@H]1C(=O)O[C@H](C(C)C)C(=O)N(C)[C@@H](C(C)C)C(=O)O[C@H](C(C)C)C(=O)N(C)[C@@H](C(C)C)C(=O)O[C@H](C(C)C)C(=O)N1C,95*,-5,5,32,23,88*,49*,
COc1ccc(CCNC(=O)c2c(N)n(CCN3CCOCC3)c3nc4ccccc4nc23)cc1OC,54*,25*,-2,28,-1,28,x,ABHD5 PLIN5 conf=16;HNF4 counter=3
COc1ccc(C(=O)N2CCCC2=O)cc1,20,2,-2,2,1,x,x,
CC[n+]1c(/C=C/C=C/c2ccc(N(C)C)cc2)sc2ccccc21,88*,16,22,-24,38,84*,17,
COc1ccc(-n2nnnc2C(c2ccnc3ccccc23)N2CCC3(CC2)C(=O)NCN3c2ccccc2)cc1 (stereo not given),x,2,x,0,x,x,x,
CCn1c(O)c(N=Nc2ccc(S(=O)(=O)N3CCOCC3)cc2)c(=O)n(CC)c1=S,58*,-5,-7,-5,29,21,x,
SMILES,Mdm2-MdmX inh,ABHD5 PLIN5 PPI,UPR XBP1 act,Exocytosis inh,CHOP UPR activ,Mdm2-MdmX conf,Full FLuc ctr,others
NC(=O)c1cc([N+](=O)[O-])cc([N+](=O)[O-])c1,x,-2,x,-6,x,x,x,
CCOC(=O)C1=C(NC(=S)NC(=O)c2ccccc2)c2ccccc2CC12CCCC2,x,-7,x,-8,x,x,x,
CN1C(=O)/C(=C\N2CCc3ccccc32)C(=O)NC1=S,-13,-2,4,-3,-1,x,x,
CCn1nc(/C=C/c2ccccc2)nc2c(=O)n(C)c(=O)nc1-2,97*,-38,-10,88*,-5,85*,25,
COC(=O)C1=C(c2ccc(OC)c(OC)c2)C[C@@H]2CC[C@H]1N2C(=O)N1CCOCC1,-7,8,3,-3,2,x,x,
COc1ccccc1CCNCc1cccc(C(F)(F)F)c1,13,-3,-3,-2,1,x,x,
FC(F)(F)c1ccc2c(c1)nnn2C1CCN(Cc2nnnn2Cc2ccccc2)CC1,11,8,0,7,-3,x,x,
COc1ccc(CNCCc2c[nH]c3ccccc23)c(OC)c1C,41,7,-1,21,-2,x,x,
CCCCn1c(=O)c(C(=O)Nc2cnccn2)c(O)c2ccccc21,57*,-12,3,1,13,29,89*,
O=C1NC(=O)N(Cc2ccco2)C(=O)/C1=C/c1ccc(-c2cccc([N+](=O)[O-])c2)o1,27,20,12,30,29,x,x,
Nc1c(C(=O)NCc2ccco2)c2nc3ccccc3nc2n1CCN1CCOCC1,5,20,1,-1,1,x,x,
O=c1[nH]c(=O)n(-c2ccccc2)c(O)c1/C=C1/C(c2ccccc2)=Nc2ccccc21,61*,14,0,3,3,62*,75*,
COc1ccc(-[n+]2c(-c3ccccc3)cc(-c3ccccc3)cc2-c2ccccc2)cc1,87*,x,3,x,32,88*,14,
COC(=O)C1=C(c2ccc(F)cc2OCc2ccccc2)C[C@@H]2CC[C@H]1N2C(=O)NCc1ccc(N(C)C)cc1,45,3,-2,6,2,x,x,
O=C1C2CCCN2C(c2cccc(Cl)c2)N1c1ccccn1 (stereo not given),9,-1,-1,0,-1,x,x,
